Results as given in ChEMBL document CHEMBL1629641, “An important site in PBP2x of penicillin-resistant clinical isolates of Streptococcus pneumoniae: mutational analysis of Thr338” (2009).
Values after ≈ are worked out from the molar mass of the structure shown.

How the values were obtained:
Conditions in all cases: R6, 48 h
Streptococcus pneumoniae [1] = test: Antimicrobial activity against Streptococcus pneumoniae R6 after 48 hrs by agar dilution method; assay type: functional
Procedure, shortened: (§1)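 Agar dilution on blood agar plates (D-agar with 3% defibrinated sheep blood), natural atmosphere, inoculated with cells from exponentially growing cultures in C-medium with 0.2% yeast extract grown at 37°C without aeration; narrow range of antibiotic concentrations to detect subtle susceptibility differences; MIC read after 48 h at 37°C.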

Streptococcus pneumoniae [2] = test: Antimicrobial activity against Streptococcus pneumoniae R6 harboring PBP2x T338A mutant gene after 48 hrs by agar dilution method; assay type: functional; procedure, shortened: as §1
Streptococcus pneumoniae [3] = test: Antimicrobial activity against Streptococcus pneumoniae R6 harboring PBP2x T338P mutant gene after 48 hrs by agar dilution method; assay type: functional; procedure, shortened: as §1
Streptococcus pneumoniae [4] = test: Antimicrobial activity against Streptococcus pneumoniae R6 harboring PBP2x T338G mutant gene after 48 hrs by agar dilution method; assay type: functional; procedure, shortened: as §1
Streptococcus pneumoniae [5] = test: Antimicrobial activity against Streptococcus pneumoniae R6 harboring PBP2x2349 mutant gene after 48 hrs by agar dilution method; assay type: functional; procedure, shortened: as §1
Streptococcus pneumoniae [6] = test: Antimicrobial activity against Streptococcus pneumoniae R6 harboring PBP2x2349 and PBP1a2349 mutant gene after 48 hrs by agar dilution method; assay type: functional; procedure, shortened: as §1
Streptococcus pneumoniae [7] = test: Antimicrobial activity against streptomycin-resistant Streptococcus pneumoniae R6 harboring PBP2x T338G and PBP1a2349 mutant gene after 48 hrs by agar dilution method; assay type: functional; procedure, shortened: as §1
Streptococcus pneumoniae [8] = test: Antimicrobial activity against streptomycin- resistant Streptococcus pneumoniae R6 harboring PBP2x2349 mutant gene and Janus disruption at PBP1a after 48 hrs by agar dilution method; assay type: functional; procedure, shortened: as §1
Streptococcus pneumoniae [9] = test: Antimicrobial activity against streptomycin-resistant Streptococcus pneumoniae R6 harboring PBP2x T338G mutant gene and Janus disruption at PBP1a after 48 hrs by agar dilution method; assay type: functional; procedure, shortened: as §1
Streptococcus pneumoniae [10] = test: Antimicrobial activity against Streptococcus pneumoniae R6 harboring wild type PBP2x, disruption in PBP1a and aad9 disruption in CiaR gene after 48 hrs by agar dilution method; assay type: functional; procedure, shortened: as §1
Streptococcus pneumoniae [11] = test: Antimicrobial activity against Streptococcus pneumoniae R6 harboring PBP2x T338A mutant gene, disruption at PBP1a and aad9 disruption in CiaR gene after 48 hrs by agar dilution method; assay type: functional; procedure, shortened: as §1
Streptococcus pneumoniae [12] = test: Antimicrobial activity against Streptococcus pneumoniae R6 harboring PBP2x T338P mutant gene, disruption at PBP1a and aad9 disruption in CiaR gene after 48 hrs by agar dilution method; assay type: functional; procedure, shortened: as §1
Streptococcus pneumoniae [13] = test: Antimicrobial activity against Streptococcus pneumoniae R6 harboring PBP2x T338G mutant gene, disruption at PBP1a and aad9 disruption in CiaR gene after 48 hrs by agar dilution method; assay type: functional; procedure, shortened: as §1
Streptococcus pneumoniae [14] = test: Antimicrobial activity against Streptococcus pneumoniae R6 harboring PBP2x T338G mutant gene, disruption at PBP1a and aad9 disruption in CiaR gene after 48 hrs by agar dilution method

Row | Compound | MIC (Streptococcus pneumoniae [1]) [µg/mL] | MIC (Streptococcus pneumoniae [2]) [µg/mL] | MIC (Streptococcus pneumoniae [3]) [µg/mL] | MIC (Streptococcus pneumoniae [4]) [µg/mL] | MIC (Streptococcus pneumoniae [5]) [µg/mL] | MIC (Streptococcus pneumoniae [6]) [µg/mL] | MIC (Streptococcus pneumoniae [7]) [µg/mL] | MIC (Streptococcus pneumoniae [8]) [µg/mL] | MIC (Streptococcus pneumoniae [9]) [µg/mL] | MIC (Streptococcus pneumoniae [10]) [µg/mL] | MIC (Streptococcus pneumoniae [11]) [µg/mL] | MIC (Streptococcus pneumoniae [12]) [µg/mL] | MIC (Streptococcus pneumoniae [13]) [µg/mL] | MIC (Streptococcus pneumoniae [14]) [µg/mL]
1 | CO/N=C(\C(=O)N[C@@H]1C(=O)N2C(C(=O)O)=C(COC(C)=O)CS[C@H]12)c1csc(N)n1 [CEFOTAXIME] | 0.02 (≈ 0.0439 µM) | 0.035 (≈ 0.0768 µM) | 0.04 (≈ 0.0878 µM) | 0.045 (≈ 0.0988 µM) | 0.3 (≈ 0.659 µM) | 1 (≈ 2.2 µM) | 0.03 (≈ 0.0659 µM) | 0.2 (≈ 0.439 µM) | 0.03 (≈ 0.0659 µM) | 0.025 (≈ 0.0549 µM) | 0.045 (≈ 0.0988 µM) | 0.045 (≈ 0.0988 µM) | 0.055 (≈ 0.121 µM) | 
2 | Cc1onc(-c2ccccc2)c1C(=O)N[C@@H]1C(=O)N2[C@@H]1SC(C)(C)[C@@H]2C(=O)O [OXACILLIN] | 0.08 (≈ 0.199 µM) | 0.18 (≈ 0.448 µM) | 0.23 (≈ 0.573 µM) | 0.25 (≈ 0.623 µM) | 1 (≈ 2.49 µM) | 0.85 (≈ 2.12 µM) | 0.16 (≈ 0.399 µM) | 0.95 (≈ 2.37 µM) | 0.21 (≈ 0.523 µM) | 0.08 (≈ 0.199 µM) | 0.2 (≈ 0.498 µM) | 0.24 (≈ 0.598 µM) | 0.25 (≈ 0.623 µM) | 
3 | CC1(C)S[C@@H]2[C@H](NC(=O)Cc3ccccc3)C(=O)N2[C@H]1C(=O)O [PENICILLIN G] | 0.02 (≈ 0.0598 µM) | 0.03 (≈ 0.0897 µM) | 0.03 (≈ 0.0897 µM) | 0.03 (≈ 0.0897 µM) | 0.04 (≈ 0.12 µM) | 0.035 (≈ 0.105 µM) | 0.02 (≈ 0.0598 µM) | 0.04 (≈ 0.12 µM) | 0.02 (≈ 0.0598 µM) | 0.02 (≈ 0.0598 µM) | 0.04 (≈ 0.12 µM) |  | 0.025 (≈ 0.0748 µM) | 0.025 (≈ 0.0748 µM)
4 | CCN1CCN(C(=O)N[C@@H](C(=O)N[C@@H]2C(=O)N3[C@@H]2SC(C)(C)[C@@H]3C(=O)O)c2ccccc2)C(=O)C1=O [PIPERACILLIN] | 0.04 (≈ 0.0773 µM) | 0.09 (≈ 0.174 µM) | 0.06 (≈ 0.116 µM) | 0.1 (≈ 0.193 µM) | 0.12 (≈ 0.232 µM) | 0.11 (≈ 0.213 µM) | 0.06 (≈ 0.116 µM) | 0.12 (≈ 0.232 µM) | 0.09 (≈ 0.174 µM) | 0.06 (≈ 0.116 µM) | 0.11 (≈ 0.213 µM) | 0.06 (≈ 0.116 µM) | 0.08 (≈ 0.155 µM) | 
